Reference: ChEMBL document CHEMBL3046199, “Synthesis and antiviral activities of pyrazole derivatives containing an oxime moiety” (J Agric Food Chem, 2008)

Legend:
[1] = system: Tobacco mosaic virus; assay: In vivo antiviral activity against Tobacco mosaic virus (TMV) infected left side of tobacco leaves assessed as curative effect at 500 ug/ml treated after viral inoculation measured at 3-4 days after viral challenge; type: functional
[2] = system: Tobacco mosaic virus; assay: In vivo antiviral activity against Tobacco mosaic virus (TMV) infected left side of tobacco leaves assessed as inactivation effect at 500 ug/ml co-incubated with virus for 30 min before inoculation onto leaves measured at 3-4 days after viral challenge; type: functional
[3] = system: Tobacco mosaic virus; assay: In vivo antiviral activity against Tobacco mosaic virus (TMV) infected left side of tobacco leaves assessed as protective effect at 500 ug/ml treated 12 hr before viral inoculation measured at 3-4 days after viral challenge; type: functional
Method in brief: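 TMV purified from inoculated N. tabacum upper leaves (ground in phosphate buffer, filtered, centrifuged at 10000g, twice PEG-treated, all at 4 °C), concentration from A260. Compound solution smeared on left half of same-age N. tabacum leaves, solvent on right half as control. Leaves inoculated 12 h later by brush with 6 × 10^-3 mg/mL TMV over silicon carbide. Local lesions counted 3-4 days post-inoculation, three repetitions. Inhibition % = (control lesions − treated lesions)/control lesions × 100.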

[4] = system: Tobacco mosaic virus; assay: In vivo antiviral activity against Tobacco mosaic virus (TMV) infected left side of tobacco leaves assessed as inactivation effect at […] ug/ml co-incubated with virus for 30 min before inoculation onto leaves measured at 3-4 days after viral challenge; type: functional
[5] = system: Tobacco mosaic virus; assay: In vivo antiviral activity against Tobacco mosaic virus (TMV) infected left side of tobacco leaves assessed as inactivation effect at 250 ug/ml co-incubated with virus for 30 min before inoculation onto leaves measured at 3-4 days after viral challenge; type: functional
[6] = system: Tobacco mosaic virus; assay: In vivo antiviral activity against Tobacco mosaic virus (TMV) infected left side of tobacco leaves assessed as inactivation effect at 62.5 ug/ml co-incubated with virus for 30 min before inoculation onto leaves measured at 3-4 days after viral challenge; type: functional
[7] = system: Tobacco mosaic virus; assay: In vivo antiviral activity against Tobacco mosaic virus (TMV) infected left side of tobacco leaves assessed as inactivation effect at 125 ug/ml co-incubated with virus for 30 min before inoculation onto leaves measured at 3-4 days after viral challenge; type: functional
[8] = system: Tobacco mosaic virus; assay: In vivo antiviral activity against Tobacco mosaic virus (TMV) infected left side of tobacco leaves assessed as inactivation effect co-incubated with virus for 30 min before inoculation onto leaves measured at 3-4 days after viral challenge; type: functional, organism-based

COc1ccc(S(=O)(=O)c2c(/C=N/OCc3ccc(Cl)nc3)c(C)nn2-c2ccccc2)cc1
Activity [1]: 15.6%
Activity [2]: 30.1%
Activity [3]: 29.8%

COc1ccc(Sc2c(/C=N/OCc3ccc(Cl)nc3)c(C)nn2-c2ccc(Cl)cc2)cc1
Activity [1]: 12.9%
Activity [2]: 34.5%
Activity [3]: 22%

Cc1nn(-c2ccccc2)c(S(=O)(=O)c2ccc(F)cc2)c1/C=N/OCc1ccc(Cl)nc1
Activity [1]: 21.7%
Activity [2]: 20.6%
Activity [3]: 40.2%

Cc1ccc(-n2nc(C)c(CO/N=C/c3c(C)nn(-c4ccc(C)cc4)c3Sc3ccc(F)cc3)c2Cl)cc1
Activity [1]: 22%
Activity [2]: 50.9%
Activity [3]: 41%

Cc1ccc(Sc2c(/C=N/OCc3ccc(Cl)nc3)c(C)nn2-c2ccccc2)cc1
Activity [1]: 47%
Activity [2]: 90.4%
Activity [4]: 40.1%
Activity [5]: 76%
Activity [6]: 55.1%
Activity [7]: 69.2%
Activity [3]: 31.3%
EC50 [8]: 58.7 µg/mL

Cc1nn(-c2ccc(Cl)cc2)c(S(=O)(=O)c2ccc(F)cc2)c1/C=N/OCc1ccc(Cl)nc1
Activity [1]: 7.7%
Activity [2]: 44.1%
Activity [3]: 42.2%

Cc1nn(-c2ccc(Cl)cc2)c(Sc2ccc(F)cc2)c1/C=N/OCc1ccc(Cl)nc1
Activity [1]: 37.3%
Activity [2]: 80.6%
Activity [4]: 40.6%
Activity [5]: 65.7%
Activity [6]: 51.2%
Activity [7]: 53%
Activity [3]: 43.5%
EC50 [8]: 65.3 µg/mL

Cc1ccc(Sc2c(/C=N/OCc3ccc(Cl)nc3)c(C)nn2-c2ccc(C)cc2)cc1
Activity [1]: 32.1%
Activity [2]: 61%
Activity [3]: 15.7%

CNCC(=O)N[C@@H](CO)C(=O)N[C@H]1[C@H](O)[C@@H](O)[C@H](n2ccc(N)nc2=O)O[C@@H]1C(N)=O [NINGNANMYCIN]
Activity [1]: 54.8%
Activity [2]: 98%
Activity [4]: 44%
Activity [5]: 81.1%
Activity [6]: 59.9%
Activity [7]: 72%
Activity [3]: 57%
EC50 [8]: 52.7 µg/mL

COc1ccc(Sc2c(/C=N/OCc3ccc(Cl)nc3)c(C)nn2-c2ccccc2)cc1
Activity [1]: 26.6%
Activity [2]: 71.2%
Activity [4]: 32%
Activity [5]: 65%
Activity [6]: 41%
Activity [7]: 48.9%
Activity [3]: 16.4%
EC50 [8]: 115 µg/mL

Cc1nn(-c2cccc(Cl)c2)c(S(=O)(=O)c2ccc(F)cc2)c1/C=N/OCc1ccc(Cl)nc1
Activity [1]: 11%
Activity [2]: 30%
Activity [3]: 12.9%

Cc1nn(-c2ccccc2)c(Sc2ccc(F)cc2)c1/C=N/OCc1ccc(Cl)nc1
Activity [1]: 24%
Activity [2]: 65.9%
Activity [3]: 18.9%

Cc1nn(-c2ccccc2)c(Sc2ccc(F)cc2)c1/C=N/OCc1c(C)nn(-c2ccc(Cl)cc2)c1Cl
Activity [1]: 35.6%
Activity [2]: 55.9%
Activity [3]: 32%

Cc1ccc(-n2nc(C)c(/C=N/OCc3c(C)nn(-c4ccc(Cl)cc4)c3Cl)c2Sc2ccc(F)cc2)cc1
Activity [1]: 31.9%
Activity [2]: 43%
Activity [3]: 19%

Cc1ccc(Sc2c(/C=N/OCc3ccc(Cl)nc3)c(C)nn2-c2ccc(Cl)cc2)cc1
Activity [1]: 26%
Activity [2]: 61.2%
Activity [3]: 37.7%

Cc1ccc(-n2nc(C)c(/C=N/OCc3ccc(Cl)nc3)c2Sc2ccc(F)cc2)cc1
Activity [1]: 22%
Activity [2]: 56.6%
Activity [3]: 31%

COc1ccc(S(=O)(=O)c2c(/C=N/OCc3ccc(Cl)nc3)c(C)nn2-c2ccc(Cl)cc2)cc1
Activity [1]: 3.6%
Activity [2]: 30.9%
Activity [3]: 16.4%

Cc1ccc(-n2nc(C)c(/C=N/OCc3ccc(Cl)nc3)c2S(=O)(=O)c2ccc(F)cc2)cc1
Activity [1]: 22%
Activity [2]: 11%
Activity [3]: 28.2%

Cc1ccc(Sc2c(/C=N/OCc3c(C)nn(-c4ccc(C)cc4)c3Cl)c(C)nn2-c2ccc(C)cc2)cc1
Activity [1]: 38.9%
Activity [2]: 51.2%
Activity [3]: 44.8%

Cc1ccc(S(=O)(=O)c2c(/C=N/OCc3ccc(Cl)nc3)c(C)nn2-c2ccccc2)cc1
Activity [1]: 9%
Activity [2]: 45%
Activity [3]: 28%

Cc1ccc(Sc2c(/C=N/OCc3c(C)nn(-c4ccc(C)cc4)c3Cl)c(C)nn2-c2ccc(Cl)cc2)cc1
Activity [1]: 18.9%
Activity [2]: 36.7%
Activity [3]: 21%

Cc1nn(-c2cccc(Cl)c2)c(Sc2ccc(F)cc2)c1/C=N/OCc1ccc(Cl)nc1
Activity [1]: 34.3%
Activity [2]: 61.7%
Activity [3]: 28.6%

Cc1ccc(S(=O)(=O)c2c(/C=N/OCc3ccc(Cl)nc3)c(C)nn2-c2ccc(Cl)cc2)cc1
Activity [1]: 9.2%
Activity [2]: 33.3%
Activity [3]: 31.3%
